The source made the active and inactive calls. The calls are words filed in the database; no cut-off is given here.
Key:
[1] = system: RAW264.7; experiment: Activation of Nrf2/HO-1 signalling pathway in mouse RAW264.7 cells assessed as inhibition of LPS-induced NO production at 2 uM preincubated for 1 hr in presence of NAC followed by LPS stimulation and measured after 24 hrs by Griess reagent-based assay; format: cell-based; conditions: time 25.0 hrs
How it was run: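 Cells pretreated 1 h with or without NAC 5 mM alongside 2 µM compound, then LPS 0.5 µg/mL for 24 h. Medium NO measured by Griess reagent. Means ± SD of three independent experiments.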

[2] = system: RAW264.7; experiment: Inhibition of MAPK signalling activation in mouse RAW264.7 cells assessed as reduction in LPS-induced p38 phosphorylation at 0.5 to 2 uM preincubated for 1 hr followed by LPS stimulation by Western blotting analysis; format: cell-based; conditions: dose 0.5-2 µM, TDE = time-dependent effect
How it was run: (§1)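 Pretreatment 1 h with 0.5–2 µM, then LPS 0.5 µg/mL for 30 min. p-IκB, IκB, p-p65, p65, ERK, JNK, p38 and their phosphorylated forms, plus β-actin, detected by Western blot (RIPA lysis, SDS-PAGE, PVDF, primary 16 h at 4 °C, HRP secondary 1:5000, ECL).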

[3] = system: RAW264.7; experiment: Inhibition of MAPK signalling activation in mouse RAW264.7 cells assessed as reduction in LPS-induced ERK phosphorylation at 0.5 to 2 uM preincubated for 1 hr followed by LPS stimulation by Western blotting analysis; format: cell-based; conditions: dose 0.5-2 µM, TDE = time-dependent effect; how it was run: as §1
[4] = system: Rattus norvegicus; experiment: Antiarthritic activity in Sprague-Dawley rat model of arthritis assessed as reduction in CFA-induced inflammatory cell infiltration at 20 mg/kg, ig administered daily for 28 days starting from 14 days post-immunization and measured every 3 days by H and E staining based histopathological analysis; format: functional, organism-based; conditions: time 28.0 day
How it was run: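 AA rats (male SD, CFA intradermal into right hind paw) dosed intragastrically once daily at 20 or 40 mg/kg from day 14 to day 28. Killed after 29 days. Ankle joints fixed in 4% neutral buffered paraformaldehyde, decalcified in 10% EDTA, sectioned and H&E stained. Scored for synovial hyperplasia, inflammatory cell infiltration and cartilage destruction.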

[5] = system: RAW264.7; experiment: Inhibition of NF-kappaB activation in mouse RAW264.7 cells assessed as reduction in LPS-induced p65 phosphorylation at 0.5 to 2 uM preincubated for 1 hr followed by LPS stimulation and measured after 30 mins by Western blotting analysis; format: cell-based; conditions: dose 0.5-2 µM, time 90.0 min; how it was run: as §1
[6] = system: Rattus norvegicus; experiment: Antiarthritic activity in Sprague-Dawley rat model of CFA-induced arthritis assessed as reduction in paw swelling at 20 to 40 mg/kg, […] and measured every 3 days; format: functional, organism-based; conditions: dose 20-40 mg/kg
[7] = system: RAW264.7; experiment: Inhibition of LPS-induced ROS generation in mouse RAW264.7 cells at 0.5 to 2 uM preincubated for 1 hr followed by LPS stimulation and measured after 6 hrs by DCFH-DA staining based flow cytometry analysis; format: functional, cell-based; conditions: dose 0.5-2 µM, time 7.0 hrs
How it was run: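 RAW264.7 cells (1.5 × 10^6/well, grown 24 h) pretreated 1 h with 0.5, 1, 2 µM, then LPS 0.5 µg/mL for 6 h. Loaded with DCFH-DA 30 min at 37 °C, washed three times with cold serum-free medium or PBS. Intracellular ROS read by flow cytometry.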

## COc1cc(OC)c2c(c1)C(C(O)c1ccc(OCc3ccc(F)cc3)cc1)OC2=O (configuration not stated)
[1]
  Activity: inactive
[2]
  inhibition: Tde
[3]
  inhibition: Tde
[4]
  Activity: Active
[5]
  inhibition: Active
[6]
  Activity: Active
[7]
  inhibition: inactive
